From ChEMBL document CHEMBL1144306, “1-Hydroxyalkyl-3-phenylthioureas as novel HDL-elevating agents” (2005)

Columns and labels:
Format in all cases: functional
Rattus norvegicus [1] = assay: Effect on level of high density lipoprotein cholesterol (relative to untreated control) in cholesterol fed-male rats at 80 mg/kg/day
Procedure, shortened: (§1)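 Male Sprague–Dawley rats (groups of six) fed a cholic acid- and cholesterol-supplemented diet; compound mixed into the diet, given ad libitum for eight days. Lipoproteins were separated by ultracentrifugation, and cholesterol was measured by an enzymatic colorimetric method. Results are % change versus untreated controls, with significance at p < 0.05.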

Rattus norvegicus [2] = assay: Effect on level of total cholesterol (relative to untreated control) in cholesterol fed-male rats at 80 mg/kg/day; procedure, shortened: as §1
Rattus norvegicus [3] = assay: Effect on change in body weight gain (relative to untreated control) in cholesterol fed-male rats at 80 mg/kg/day
Procedure, shortened: (§2)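 Male Sprague–Dawley rats, six per group, on a cholic acid- and cholesterol-supplemented diet. Compounds were mixed into the diet and given ad libitum for eight days. Change in body weight gain is expressed as a percentage of untreated controls. Significance was set at p < 0.05 versus untreated controls.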

Rattus norvegicus [4] = assay: Effect on level of apolipoprotein (Apo) AI (relative to untreated control) in cholesterol fed-male rats at 80 mg/kg/day
Procedure, shortened: (§3)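 Six male Sprague–Dawley rats per group, fed a cholic acid/cholesterol-supplemented diet, received compound in the diet ad libitum for eight days. Serum Apo A–I was measured by SDS-PAGE or by rat competition ELISA and reported as % change versus untreated controls (p < 0.05). Gemfibrozil was the internal positive control in each study.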

Rattus norvegicus [5] = assay: Effect on level of triglyceride in (relative to untreated control) in cholesterol fed-male rats at 80 mg/kg/day
Procedure, shortened: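 Compound given in diet ad libitum for eight days to groups of six male Sprague–Dawley rats on a cholic acid and cholesterol-supplemented diet. Serum triglycerides expressed as % change relative to untreated controls, with significance at p < 0.05. Gemfibrozil served as internal positive control within each study.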

Rattus norvegicus [6] = assay: Effect on level of apolipoprotein (Apo) AI (relative to untreated control) in cholesterol fed-male rats at 40 mg/kg/day; procedure, shortened: as §3
Rattus norvegicus [7] = assay: Effect on level of high density lipoprotein cholesterol (relative to untreated control) in cholesterol fed-male rats at 40 mg/kg/day
Procedure, shortened: (§4)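 Cholic acid/cholesterol-fed male Sprague–Dawley rats (n = 6 per group) were dosed via diet ad libitum for eight days. Lipoproteins were separated by ultracentrifugation and HDL cholesterol was quantified by an enzymatic colorimetric method. Values are % change relative to untreated controls, with significance at p < 0.05. Gemfibrozil was the internal positive control.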

Rattus norvegicus [8] = assay: Effect on change in body weight gain (relative to untreated control) in cholesterol fed-male rats at 40 mg/kg/day; procedure, shortened: as §2
Rattus norvegicus [9] = assay: Effect on level of total cholesterol (relative to untreated control) in cholesterol fed-male rats at 40 mg/kg/day; procedure, shortened: as §1
Rattus norvegicus [10] = assay: Effect on level of triglyceride in (relative to untreated control) in cholesterol fed-male rats at 40 mg/kg/day
Procedure, shortened: (§5)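 Serum triglycerides were measured in groups of six male Sprague–Dawley rats on a cholic acid/cholesterol-supplemented diet. Compound was dosed in the diet, ad libitum, for eight days. Results are % change relative to untreated controls, with significance at p < 0.05.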

Rattus norvegicus [11] = assay: Effect on level of high density lipoprotein cholesterol (relative to untreated control) in cholesterol fed-male rats at 51 mg/kg/day; procedure, shortened: as §4
Rattus norvegicus [12] = assay: Effect on change in body weight gain (relative to untreated control) in cholesterol fed-male rats at 51 mg/kg/day; procedure, shortened: as §2
Rattus norvegicus [13] = assay: Effect on level of total cholesterol (relative to untreated control) in cholesterol fed-male rats at 51 mg/kg/day; procedure, shortened: as §1
Rattus norvegicus [14] = assay: Effect on level of triglyceride in (relative to untreated control) in cholesterol fed-male rats at 51 mg/kg/day; procedure, shortened: as §5
Rattus norvegicus [15] = assay: Effect on level of apolipoprotein (Apo) AI (relative to untreated control) in cholesterol fed-male rats at 51 mg/kg/day; procedure, shortened: as §3
Rattus norvegicus [16] = assay: Effect on level of high density lipoprotein cholesterol (relative to untreated control) in cholesterol fed-male rats at 68 mg/kg/day; procedure, shortened: as §1
Rattus norvegicus [17] = assay: Effect on level of total cholesterol (relative to untreated control) in cholesterol fed-male rats at 68 mg/kg/day; procedure, shortened: as §1
Rattus norvegicus [18] = assay: Effect on change in body weight gain (relative to untreated control) in cholesterol fed-male rats at 68 mg/kg/day; procedure, shortened: as §2
Rattus norvegicus [19] = assay: Effect on level of triglyceride in (relative to untreated control) in cholesterol fed-male rats at 68 mg/kg/day; procedure, shortened: as §5
Rattus norvegicus [20] = assay: Effect on level of apolipoprotein (Apo) AI (relative to untreated control) in cholesterol fed-male rats at 68 mg/kg/day; procedure, shortened: as §3
Rattus norvegicus [21] = assay: Effect on level of high density lipoprotein cholesterol (relative to untreated control) in cholesterol fed-male rats at 67 mg/kg/day; procedure, shortened: as §1
Rattus norvegicus [22] = assay: Effect on level of total cholesterol (relative to untreated control) in cholesterol fed-male rats at 67 mg/kg/day; procedure, shortened: as §1
Rattus norvegicus [23] = assay: Effect on change in body weight gain (relative to untreated control) in cholesterol fed-male rats at 67 mg/kg/day; procedure, shortened: as §2
Rattus norvegicus [24] = assay: Effect on level of triglyceride in (relative to untreated control) in cholesterol fed-male rats at 67 mg/kg/day; procedure, shortened: as §5
Rattus norvegicus [25] = assay: Effect on level of apolipoprotein (Apo) AI (relative to untreated control) in cholesterol fed-male rats at 67 mg/kg/day; procedure, shortened: as §3
Rattus norvegicus [26] = assay: Effect on level of high density lipoprotein cholesterol (relative to untreated control) in cholesterol fed-male rats at 75 mg/kg/day; procedure, shortened: as §1
Rattus norvegicus [27] = assay: Effect on level of total cholesterol (relative to untreated control) in cholesterol fed-male rats at 75 mg/kg/day; procedure, shortened: as §1
Rattus norvegicus [28] = assay: Effect on level of triglyceride in (relative to untreated control) in cholesterol fed-male rats at 75 mg/kg/day; procedure, shortened: as §5
Rattus norvegicus [29] = assay: Effect on level of apolipoprotein (Apo) AI (relative to untreated control) in cholesterol fed-male rats at 75 mg/kg/day; procedure, shortened: as §3
Rattus norvegicus [30] = assay: Effect on change in body weight gain (relative to untreated control) in cholesterol fed-male rats at 75 mg/kg/day; procedure, shortened: as §2
Rattus norvegicus [31] = assay: Effect on level of apolipoprotein (Apo) AI (relative to untreated control) in cholesterol fed-male rats at 36 mg/kg/day; procedure, shortened: as §3
Rattus norvegicus [32] = assay: Effect on level of high density lipoprotein cholesterol (relative to untreated control) in cholesterol fed-male rats at 36 mg/kg/day; procedure, shortened: as §4
Rattus norvegicus [33] = assay: Effect on change in body weight gain (relative to untreated control) in cholesterol fed-male rats at 36 mg/kg/day; procedure, shortened: as §2
Rattus norvegicus [34] = assay: Effect on level of total cholesterol (relative to untreated control) in cholesterol fed-male rats at 36 mg/kg/day; procedure, shortened: as §1
Rattus norvegicus [35] = assay: Effect on level of triglyceride in (relative to untreated control) in cholesterol fed-male rats at 36 mg/kg/day; procedure, shortened: as §5
Rattus norvegicus [36] = assay: Effect on level of high density lipoprotein cholesterol (relative to untreated control) in cholesterol fed-male rats at 74 mg/kg/day; procedure, shortened: as §1
Rattus norvegicus [37] = assay: Effect on change in body weight gain (relative to untreated control) in cholesterol fed-male rats at 74 mg/kg/day; procedure, shortened: as §2
Rattus norvegicus [38] = assay: Effect on level of total cholesterol (relative to untreated control) in cholesterol fed-male rats at 74 mg/kg/day; procedure, shortened: as §1
Rattus norvegicus [39] = assay: Effect on level of triglyceride in (relative to untreated control) in cholesterol fed-male rats at 74 mg/kg/day; procedure, shortened: as §5
Rattus norvegicus [40] = assay: Effect on level of apolipoprotein (Apo) AI (relative to untreated control) in cholesterol fed-male rats at 74 mg/kg/day; procedure, shortened: as §3

Structure (SMILES): Cc1ccc(Cl)cc1/N=C(\S)NC(C)(C)CO
- Activity (Rattus norvegicus [1]): 58%
- Activity (Rattus norvegicus [2]): -13%
- Activity (Rattus norvegicus [3]): -23%
- Activity (Rattus norvegicus [4]): 23%
- Activity (Rattus norvegicus [5]): -15%

Structure (SMILES): Cc1cccc(Cl)c1/N=C(\S)NCCO
- Activity (Rattus norvegicus [6]): -34%
- Activity (Rattus norvegicus [7]): 23%
- Activity (Rattus norvegicus [8]): -155%
- Activity (Rattus norvegicus [9]): 8%
- Activity (Rattus norvegicus [10]): -48%

Structure (SMILES): Cc1ccccc1/N=C(\S)NCCO
- Activity (Rattus norvegicus [11]): 3%
- Activity (Rattus norvegicus [12]): -138%
- Activity (Rattus norvegicus [13]): 66%
- Activity (Rattus norvegicus [14]): -51%
- Activity (Rattus norvegicus [15]): -18%

Structure (SMILES): COc1ccc(Cl)cc1/N=C(\S)NCCO
- Activity (Rattus norvegicus [1]): 106%
- Activity (Rattus norvegicus [2]): 66%
- Activity (Rattus norvegicus [3]): -38%
- Activity (Rattus norvegicus [4]): 30%
- Activity (Rattus norvegicus [5]): -27%

Structure (SMILES): Cc1ccc(Cl)cc1N/C(S)=N/C[C@H](C)O
- Activity (Rattus norvegicus [16]): 33%
- Activity (Rattus norvegicus [17]): 30%
- Activity (Rattus norvegicus [18]): -68%
- Activity (Rattus norvegicus [19]): -75%
- Activity (Rattus norvegicus [20]): 8%

Structure (SMILES): Cc1c(Cl)cccc1/N=C(\S)NCCO
- Activity (Rattus norvegicus [21]): 63%
- Activity (Rattus norvegicus [22]): 10%
- Activity (Rattus norvegicus [23]): -56%
- Activity (Rattus norvegicus [24]): -16%
- Activity (Rattus norvegicus [25]): 27%

Structure (SMILES): Cc1ccc(Cl)cc1N/C(S)=N/[C@H](C)CO
- Activity (Rattus norvegicus [26]): 13%
- Activity (Rattus norvegicus [27]): 85%
- Activity (Rattus norvegicus [28]): -23%
- Activity (Rattus norvegicus [29]): 6%
- Activity (Rattus norvegicus [30]): -4%

Structure (SMILES): Cc1ccc(Cl)cc1/N=C(\S)NCCS
- Activity (Rattus norvegicus [31]): 10%
- Activity (Rattus norvegicus [32]): 25%
- Activity (Rattus norvegicus [33]): -20%
- Activity (Rattus norvegicus [34]): 8%
- Activity (Rattus norvegicus [35]): -3%

Structure (SMILES): OCC/N=C(\S)Nc1cc(Cl)ccc1Cl
- Activity (Rattus norvegicus [16]): 71%
- Activity (Rattus norvegicus [17]): 21%
- Activity (Rattus norvegicus [18]): -66%
- Activity (Rattus norvegicus [19]): -13%
- Activity (Rattus norvegicus [20]): 36%

Structure (SMILES): Cc1ccc(N/C(S)=N/CCO)cc1Cl
- Activity (Rattus norvegicus [36]): 72%
- Activity (Rattus norvegicus [37]): -77%
- Activity (Rattus norvegicus [38]): 15%
- Activity (Rattus norvegicus [39]): -15%
- Activity (Rattus norvegicus [40]): -5%
